The subject of data set [1] is SH-SY5Y. Briefly: Cytotoxicity against human SH-SY5Y cells assessed as effect on NR uptake at 1 to 10 uM measured after 24 hrs by neutral red uptake assay. It is filed as cell-based. As to conditions: dose 1-10 µM; call rule not given here. In a few lines: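 Differentiated SH-SY5Y cells were exposed to compounds at 1 and 10 μM for 24 h. Lysosomal activity was read as neutral red dye uptake and compared with untreated cells. Mean ± SEM of at least three independent experiments run in triplicate.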

Data set [2] deals with T1, Amine oxidase [flavin-containing] B (Homo sapiens, UniProt P27338).
T1 sequence (P27338 whole entry): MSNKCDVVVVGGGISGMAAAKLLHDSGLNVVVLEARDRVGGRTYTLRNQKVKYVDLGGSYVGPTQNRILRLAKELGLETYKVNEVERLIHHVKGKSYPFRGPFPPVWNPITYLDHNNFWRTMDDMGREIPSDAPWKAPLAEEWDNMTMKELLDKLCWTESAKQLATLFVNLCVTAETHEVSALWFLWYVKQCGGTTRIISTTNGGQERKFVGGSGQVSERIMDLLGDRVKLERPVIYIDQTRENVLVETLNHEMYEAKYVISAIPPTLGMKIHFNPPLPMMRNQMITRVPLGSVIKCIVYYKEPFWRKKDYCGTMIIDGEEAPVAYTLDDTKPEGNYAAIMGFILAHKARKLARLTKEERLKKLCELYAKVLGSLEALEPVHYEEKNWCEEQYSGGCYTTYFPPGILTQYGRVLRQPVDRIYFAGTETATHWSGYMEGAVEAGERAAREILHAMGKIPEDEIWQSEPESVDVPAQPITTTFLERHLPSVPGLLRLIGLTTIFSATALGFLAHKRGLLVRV
Briefly: Inhibition of recombinant human MAO-B expressed in baculovirus infected BTI-TN- 5B1-4 insect cells using kynuramine as substrate preincubated for 10 mins in presence of substrate followed by enzyme addition and measured every minute for 30 mins by spectrophotometry analysis. It is filed as cell-based.

The target of data set [3] is T2, Amine oxidase [flavin-containing] A (Homo sapiens, UniProt P21397).
T2 sequence (P21397 whole entry): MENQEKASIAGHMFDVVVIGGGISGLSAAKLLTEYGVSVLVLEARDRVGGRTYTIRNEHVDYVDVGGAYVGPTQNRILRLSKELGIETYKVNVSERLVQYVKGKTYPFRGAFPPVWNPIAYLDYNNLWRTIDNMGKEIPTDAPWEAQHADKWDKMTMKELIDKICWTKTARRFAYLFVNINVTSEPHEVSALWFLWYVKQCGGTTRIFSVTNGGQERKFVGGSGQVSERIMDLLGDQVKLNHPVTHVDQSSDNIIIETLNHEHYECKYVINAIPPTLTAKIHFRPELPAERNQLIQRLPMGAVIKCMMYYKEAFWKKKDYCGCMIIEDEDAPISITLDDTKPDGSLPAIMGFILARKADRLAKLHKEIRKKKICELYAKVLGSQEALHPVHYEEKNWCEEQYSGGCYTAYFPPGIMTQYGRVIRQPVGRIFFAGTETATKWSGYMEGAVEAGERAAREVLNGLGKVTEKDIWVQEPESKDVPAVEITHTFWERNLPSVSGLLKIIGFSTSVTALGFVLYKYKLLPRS
Briefly: Inhibition of recombinant human MAO-A expressed in baculovirus infected BTI-TN- 5B1-4 insect cells using kynuramine as substrate preincubated for 10 mins in presence of substrate followed by enzyme addition and measured every minute for 30 mins by spectrophotometry analysis. Put shortly:
(§1)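 Recombinant hMAO-A and hMAO-B were assayed with kynuramine as substrate. Percent inhibition was taken at 10 μM, the highest concentration tested. Where the hMAO-A IC₅₀ was not reached, it was taken as 10 μM.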

In data set [4] the test system is Caco-2. Briefly: Cytotoxicity against human Caco-2 cells assessed as reduction in cell viability at 10 uM measured after 24 hrs by MTT assay relative to control. The data set is classed as cell-based. The conditions noted are these: caco-2, 24 h. Put shortly:
(§2)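 Caco-2 cells, and SH-SY5Y cells first differentiated toward a dopaminergic-like phenotype, were treated for 24 h with compounds at 1 and 10 μM. Metabolic activity was read as MTT reduction to formazan, relative to untreated cells. Mean ± SEM of at least three independent experiments, each in triplicate.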
For orientation: Tetrazolium assays rely on reduction of a dye to a coloured formazan, in cell work by metabolically active cells.

Another data set is filed under the species Homo sapiens. The data set is described as follows: Selectivity index, ratio of IC50 for recombinant human MAO-A expressed in baculovirus infected BTI-TN- 5B1-4 insect cells to IC50 for recombinant human MAO-B expressed in baculovirus infected BTI-TN- 5B1-4 insect cells using kynuramine as substrate preincubated for 10 mins in presence of substrate followed by enzyme addition and measured every minute for 30 mins by spectrophotometry analysis. Put shortly: as §1

The subject of data set [5] is HEK293. The data set is described as follows: Cytotoxicity against HEK293 cells incubated for 24 to 48 hrs by Celltiter-Glo assay. It is filed as cell-based, Homo sapiens. A general note: In ATP-based viability assays light output follows the ATP content of the culture.
The target of a further data set is hERG (Homo sapiens, UniProt Q12809). Briefly: Inhibition of human ERG at 10 uM incubated for 2 hrs by fluorescence polarization assay relative to control. Put shortly:
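hERG binding was measured by fluorescence polarization, using a homogenized membrane preparation containing hERG plus a fluorescent tracer. A drop in FP signal from tracer displacement was read as inhibition. Compounds were tested at 10 μM.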

Data set [6] concerns HEK293. Briefly: Cytotoxicity against HEK293 cells at 10 uM incubated for 24 to 48 hrs by Celltiter-Glo assay relative to control. The data set is classed as cell-based. The conditions noted are these: human, hek293, 10 µM, time 24-48 hrs. Put shortly: (§3)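 Cells (HEK-293, HUVEC, MCF-7) exposed to test compounds at 10 μM for 24 h; cytotoxicity read in triplicate with a luminescence kit measuring intracellular ATP levels.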

For a further data set, the target named is T3, MAO-A (Homo sapiens, UniProt P21397).
T3 sequence (P21397 whole entry): T2 sequence (P21397 whole entry)
Briefly: Inhibition of recombinant human MAO-A expressed in baculovirus infected BTI-TN- 5B1-4 insect cells at 10 uM using kynuramine as substrate preincubated for 10 mins in presence of substrate followed by enzyme addition and measured every minute for 30 mins by spectrophotometry analysis relative to control. The conditions noted are these: probe kynuramine, time 40 min. In a few lines:
as §1

For data set [7], the system named is MCF7. Briefly: Cytotoxicity against human MCF7 cells incubated for 24 to 48 hrs by Celltiter-Glo assay. The data set is classed as cell-based.
The target of data set [8] is T1, Amine oxidase [flavin-containing] B. The data set is described as follows: Time dependent inhibition of recombinant human MAO-B expressed in baculovirus infected BTI-TN- 5B1-4 insect cells assessed as increase in enzyme activity at IC80 measured after 120 mins. As to conditions: bti-tn-5b1-4, 2 h.
For data set [9], the target named is ATP-dependent translocase ABCB1 (Homo sapiens, UniProt P08183). Briefly: Modulation of P-gp-mediated Rhodamine-123 efflux in human Caco-2 cells assessed as Rhodamine-123 accumulation at 10 uM pretreated for 30 mins in presence or absence of Zos followed by Rho-123 addition and measured after 90 mins by fluorescence spectroscopy. The conditions noted are these: caco-2, 2 h, time 120 min. It is filed as cell-based. In a few lines:
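Caco-2 cells were exposed to compounds at 10 μM during incubation with the P-gp substrate rhodamine 123 (5 μM). Zosuquidar served as the specific P-gp inhibitor. Cellular rhodamine 123 was read by fluorescence spectroscopy. Mean ± SEM of at least three independent experiments in triplicate.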

For data set [10], the system named is Caco-2. The data set is described as follows: Cytotoxicity against human Caco-2 cells assessed as effect on cell viability at 1 to 10 uM measured after 24 hrs by MTT assay. The conditions noted are these: caco-2, 24 h, dose 1-10 µM. It is filed as cell-based. In a few lines:
as §2

Data set [11] has as its system MCF7. The data set is described as follows: Cytotoxicity against human MCF7 cells at 10 uM incubated for 24 to 48 hrs by Celltiter-Glo assay relative to control. It is filed as cell-based. The conditions noted are these: mcf7, 10 µM, time 24-48 hrs. In a few lines:
as §3

Data set [12] has as its system HUVEC. Briefly: Cytotoxicity against HUVEC cells incubated for 24 to 48 hrs by Celltiter-Glo assay. The data set is classed as cell-based, Homo sapiens. As to conditions: huvec.
Data set [13] relates to SH-SY5Y. Briefly: Protection against iron(III)-induced damage in human SH-SY5Y cells assessed as increase in lysosomal activity at 10 uM pretreated for 30 mins followed by iron(III) treatment after 24 hrs by NR uptake assay relative to control. It is filed as functional. The conditions noted are these: time 24.5 hrs. In a few lines:
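Differentiated SH-SY5Y cells were pretreated with compounds at 1 or 10 μM for 30 min, then exposed to iron(III) at 1000 or 1500 μM for 24 h. Viability was read by neutral red uptake. Mean ± SD of three independent experiments, two-way ANOVA.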

Data set [14] deals with T1, Amine oxidase [flavin-containing] B. The data set is described as follows: Mixed-type inhibition of recombinant human MAO-B expressed in baculovirus infected BTI-TN- 5B1-4 insect cells at 1 to 5 nM using varying levels of kynuramine as substrate by Lineweaver-Burk plot analysis. As to conditions: dose 1-5 nM. In a few lines:
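Initial rates of hMAO-B activity were measured at six kynuramine concentrations (10−100 μM), without inhibitor and at three inhibitor concentrations. Kinetic parameters were read from a double-reciprocal Lineweaver−Burk plot. An Ackermann−Potter plot of total enzyme concentration was also constructed.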

Data set [15] has as its system HUVEC. Briefly: Cytotoxicity against HUVEC cells at 10 uM incubated for 24 to 48 hrs by Celltiter-Glo assay relative to control. It is filed as cell-based. As to conditions: human, time 24-48 hrs. Put shortly:
as §3

For data set [16], the system named is SH-SY5Y. The data set is described as follows: Cytotoxicity against human SH-SY5Y cells assessed as reduction in cell viability at 1 uM measured after 24 hrs by MTT assay relative to control. The data set is classed as cell-based. In a few lines:
as §2

For data set [17], the system named is SH-SY5Y. The data set is described as follows: Cytotoxicity against human SH-SY5Y cells assessed as reduction in cell viability at 10 uM measured after 24 hrs by MTT assay relative to control. It is filed as cell-based. In a few lines:
as §2

Chain of hERG (Q12809 whole entry): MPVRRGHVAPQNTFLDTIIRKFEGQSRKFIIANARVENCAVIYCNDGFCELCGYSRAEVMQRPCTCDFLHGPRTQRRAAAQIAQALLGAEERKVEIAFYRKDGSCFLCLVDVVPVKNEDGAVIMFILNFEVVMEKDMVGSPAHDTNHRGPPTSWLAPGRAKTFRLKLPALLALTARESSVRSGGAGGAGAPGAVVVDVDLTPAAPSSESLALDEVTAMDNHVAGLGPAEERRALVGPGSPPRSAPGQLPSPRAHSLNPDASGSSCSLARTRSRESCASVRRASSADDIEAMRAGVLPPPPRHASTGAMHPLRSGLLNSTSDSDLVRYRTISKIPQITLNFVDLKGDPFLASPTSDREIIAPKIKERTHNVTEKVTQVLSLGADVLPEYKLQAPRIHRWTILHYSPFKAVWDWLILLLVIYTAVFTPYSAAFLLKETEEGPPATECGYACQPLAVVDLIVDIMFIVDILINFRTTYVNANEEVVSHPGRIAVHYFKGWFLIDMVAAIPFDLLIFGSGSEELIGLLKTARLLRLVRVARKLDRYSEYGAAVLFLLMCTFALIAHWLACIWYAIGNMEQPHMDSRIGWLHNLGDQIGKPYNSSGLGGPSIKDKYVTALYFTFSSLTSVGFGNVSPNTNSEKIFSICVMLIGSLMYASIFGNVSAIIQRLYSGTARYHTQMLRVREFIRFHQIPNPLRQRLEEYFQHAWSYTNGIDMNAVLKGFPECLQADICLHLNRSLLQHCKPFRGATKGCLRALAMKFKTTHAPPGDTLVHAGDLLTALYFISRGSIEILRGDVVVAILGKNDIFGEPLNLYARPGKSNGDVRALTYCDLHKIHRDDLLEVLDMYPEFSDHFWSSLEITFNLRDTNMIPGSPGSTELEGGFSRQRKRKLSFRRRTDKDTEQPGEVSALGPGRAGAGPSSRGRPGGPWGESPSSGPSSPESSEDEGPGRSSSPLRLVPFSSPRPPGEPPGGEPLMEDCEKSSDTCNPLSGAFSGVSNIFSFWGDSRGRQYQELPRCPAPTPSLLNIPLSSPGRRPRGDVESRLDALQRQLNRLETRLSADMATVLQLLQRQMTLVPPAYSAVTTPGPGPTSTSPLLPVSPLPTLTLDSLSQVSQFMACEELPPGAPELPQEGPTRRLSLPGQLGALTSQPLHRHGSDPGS
Chain of ATP-dependent translocase ABCB1 (P08183 whole entry): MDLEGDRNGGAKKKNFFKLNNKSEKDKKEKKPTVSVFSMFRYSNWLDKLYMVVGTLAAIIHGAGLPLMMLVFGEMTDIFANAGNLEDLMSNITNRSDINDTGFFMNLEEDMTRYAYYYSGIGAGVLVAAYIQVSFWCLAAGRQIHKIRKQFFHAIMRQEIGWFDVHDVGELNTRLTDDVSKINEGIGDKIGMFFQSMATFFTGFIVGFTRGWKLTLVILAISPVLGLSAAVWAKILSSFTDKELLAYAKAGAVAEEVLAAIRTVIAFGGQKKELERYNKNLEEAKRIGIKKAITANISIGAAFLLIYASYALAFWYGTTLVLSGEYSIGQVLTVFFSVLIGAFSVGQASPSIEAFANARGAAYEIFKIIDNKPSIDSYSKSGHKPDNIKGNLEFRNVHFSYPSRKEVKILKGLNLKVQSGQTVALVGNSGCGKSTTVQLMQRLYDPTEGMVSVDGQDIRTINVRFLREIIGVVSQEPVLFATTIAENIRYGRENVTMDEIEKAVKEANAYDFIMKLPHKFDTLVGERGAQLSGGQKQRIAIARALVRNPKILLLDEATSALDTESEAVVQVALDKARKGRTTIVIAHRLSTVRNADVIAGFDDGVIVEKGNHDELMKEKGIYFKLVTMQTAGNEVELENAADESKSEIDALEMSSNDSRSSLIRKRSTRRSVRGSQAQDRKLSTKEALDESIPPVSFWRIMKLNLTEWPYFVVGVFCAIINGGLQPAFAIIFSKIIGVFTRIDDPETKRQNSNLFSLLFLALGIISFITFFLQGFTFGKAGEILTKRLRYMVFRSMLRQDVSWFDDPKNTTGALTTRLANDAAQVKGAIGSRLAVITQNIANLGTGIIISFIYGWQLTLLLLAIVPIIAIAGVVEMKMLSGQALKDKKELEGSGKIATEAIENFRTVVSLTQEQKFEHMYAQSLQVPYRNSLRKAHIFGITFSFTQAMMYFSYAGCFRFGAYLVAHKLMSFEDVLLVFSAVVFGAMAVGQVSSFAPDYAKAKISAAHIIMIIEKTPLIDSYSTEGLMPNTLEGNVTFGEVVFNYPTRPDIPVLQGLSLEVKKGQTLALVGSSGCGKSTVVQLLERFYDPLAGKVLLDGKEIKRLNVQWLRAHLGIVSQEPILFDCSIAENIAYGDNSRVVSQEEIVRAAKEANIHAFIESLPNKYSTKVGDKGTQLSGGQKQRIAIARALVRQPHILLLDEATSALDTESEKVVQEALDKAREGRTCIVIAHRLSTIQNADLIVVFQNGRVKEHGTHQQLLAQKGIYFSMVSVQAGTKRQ

What is called IC50 is the concentration that gives 50% inhibition. As to `O=C(Nc1cccc(Cl)c1)C1=Cc2ccccc2OC1`, the figures for the Activity entry in the data set with SH-SY5Y [1] and with Caco-2 [4] were “Non-Toxic” and 88.3%, respectively. The figures for the half-maximal inhibitory concentration (IC50) in [2] and in data set [3] were 26.4 nM and 11700 nM, respectively. Besides, the Ratio IC50 in the data set listed under Homo sapiens is 444.
As a reminder, the inhibition is the percentage by which the read-out fell short of the control. In the case of `O=C(Nc1cccc(Cl)c1)c1csc2ccccc2c1=O`, the half-maximal inhibitory concentration (IC50) result in the data set on HEK293 [5] is “Not Active”; in data set [2], 1.52 nM; with MCF7 [7], “Not Active”; in the data set with HUVEC [12], “Not Active”. Further, the Activity entry in the data set on SH-SY5Y [1] is recorded as “Non-Toxic”; in the data set with HEK293 [6], less than 10%; in data set [9], “Not Active”; in the data set on Caco-2 [10] it was “Non-Toxic”; with MCF7 [11] it was less than 10%; in the data set with SH-SY5Y [13], 63%. The Activity in the data set with HUVEC [15] was less than 10%. Besides, at hERG, the inhibition at 2 h, 10 µM was less than 10%. Also, the inhibition at 0.5 h, 10 µM at MAO-A is 0.7%. The TDI entry in data set [8] is “Active”. The Ratio IC50 in the data set filed under Homo sapiens was greater than 6570. In addition, in data set [14], the “inhibition (INH)” value is on record as “Active”.
Regarding `O=C(Nc1cccc(Cl)c1)c1cc2ccccc2oc1=O`, the Activity result in the data set on SH-SY5Y [1] is “Non-Toxic”; in the data set with SH-SY5Y [16], 79.5%; in the data set on Caco-2 [4] it was 93.5%; in the data set on SH-SY5Y [17] it was 71.8%. For the same molecule, the inhibition at 0.5 h, 10 µM at MAO-A amounted to 13.5%. Also, in data set [2], the 50% inhibitory concentration (IC50) amounted to 10.2 nM. The Ratio IC50 in the data set filed under Homo sapiens is greater than 985.

Source of the values: ChEMBL document CHEMBL4808210, “Mapping Chromone-3-Phenylcarboxamide Pharmacophore: Quid Est Veritas?” (J Med Chem, 2021).
